Values after ≈ are worked out from the molar mass of the structure shown. Blank lines part the entries; values can stand above or below the compound they belong to.
Assays:
Citrobacter freundii = test: In vitro minimum inhibitory concentration for Citrobacter freundii (ATCC-8090) by agar dilution method; format: functional; conditions: Citrobacter freundii; read-out: MIC
Method in brief: (§1)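 Two-fold serial dilutions of each compound dispersed in Mueller-Hinton agar; plates spot-inoculated with 2 μL of standard test strain at 10^7 CFU/mL, incubated 37 °C for 20 h; MIC read as lowest concentration inhibiting growth.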

Enterobacter cloacae = test: In vitro minimum inhibitory concentration for Enterobacter cloacae (ATCC-27508) by agar dilution method; format: functional; conditions: Enterobacter cloacae; read-out: MIC; method in brief: as §1
Klebsiella aerogenes = test: In vitro minimum inhibitory concentration for Enterobacter aerogenes (ATCC-29751) by agar dilution method; format: functional; conditions: Klebsiella aerogenes; read-out: MIC; method in brief: as §1
Klebsiella pneumoniae = test: In vitro minimum inhibitory concentration for Klebsiella pneumoniae (ATCC-10031) by agar dilution method; format: functional; conditions: Klebsiella pneumoniae; read-out: MIC
Pseudomonas aeruginosa [1] = test: In vitro minimum inhibitory concentration for Pseudomonas aeruginosa (ATCC-27853) by agar dilution method; format: functional; conditions: Pseudomonas aeruginosa; read-out: MIC; method in brief: as §1
Proteus vulgaris = test: In vitro minimum inhibitory concentration for Proteus vulgaris (ATCC-6059) by agar dilution method; format: functional; conditions: Proteus vulgaris; read-out: MIC; method in brief: as §1
Salmonella typhimurium = test: In vitro minimum inhibitory concentration for Salmonella Typhimurium (ATCC-14028) by agar dilution method; format: functional, Salmonella enterica subsp. enterica serovar Typhimurium; conditions: Salmonella enterica; read-out: MIC; method in brief: as §1
Serratia marcescens = test: In vitro minimum inhibitory concentration for Serratia marcescens (ATCC-27117) by agar dilution method; format: functional; conditions: Serratia marcescens; read-out: MIC; method in brief: as §1
[2] = test system: Staphylococcus epidermidis; test: In vitro minimum inhibitory concentration for Staphylococcus epidermidis (ATCC-12228) by agar dilution method; format: functional; conditions: Staphylococcus epidermidis; read-out: MIC; method in brief: as §1
Staphylococcus aureus = test: In vitro minimum inhibitory concentration for Staphylococcus aureus (ATCC 6538p) by agar dilution method; format: functional; conditions: Staphylococcus aureus, ATCC 6538p; read-out: MIC; method in brief: as §1
Escherichia coli = test: In vitro minimum inhibitory concentration for Escherichia coli (ATCC-10536) by agar dilution method; format: functional; conditions: Escherichia coli; read-out: MIC; method in brief: as §1
Pseudomonas aeruginosa [3] = test: In vitro minimum inhibitory concentration for Pseudomonas aeruginosa (ATCC 10145) by agar dilution method; format: functional; method in brief: as §1

Structure (SMILES): CC(C)(O/N=C(\C(=O)NC1C(=O)N2C(C(=O)O)=C(CSc3nc(O)cc(O)n3)CSC12)c1cnc(N)s1)C(=O)O (stereo not given)
MIC (Citrobacter freundii): 8 µg/mL (≈ 13.1 µM)
MIC (Enterobacter cloacae): 1 µg/mL (≈ 1.63 µM)
MIC (Klebsiella aerogenes): 32 µg/mL (≈ 52.3 µM)
MIC (Klebsiella pneumoniae): 2 µg/mL (≈ 3.27 µM)
MIC (Pseudomonas aeruginosa [1]): 32 µg/mL (≈ 52.3 µM)
MIC (Proteus vulgaris): 0.25 µg/mL (≈ 0.409 µM)
MIC (Salmonella typhimurium): 8 µg/mL (≈ 13.1 µM)
MIC (Serratia marcescens): 4 µg/mL (≈ 6.54 µM)
MIC [2]: > 128 µg/mL
MIC (Staphylococcus aureus): > 128 µg/mL
MIC (Escherichia coli): 4 µg/mL (≈ 6.54 µM)
MIC (Pseudomonas aeruginosa [3]): 32 µg/mL (≈ 52.3 µM)

Structure (SMILES): CC(C)(O/N=C(\C(=O)NC1C(=O)N2C(C(=O)[O-])=C(CSc3nc(N)cc(N)[n+]3-c3ccccc3)CSC12)c1cnc(N)s1)C(=O)O (stereo not given)
MIC (Citrobacter freundii): 0.25 µg/mL (≈ 0.365 µM)
MIC (Enterobacter cloacae): 0.06 µg/mL (≈ 0.0875 µM)
MIC (Klebsiella aerogenes): 0.5 µg/mL (≈ 0.729 µM)
MIC (Klebsiella pneumoniae): 0.13 µg/mL (≈ 0.19 µM)
MIC (Pseudomonas aeruginosa [1]): 2 µg/mL (≈ 2.92 µM)
MIC (Proteus vulgaris): 0.13 µg/mL (≈ 0.19 µM)
MIC (Salmonella typhimurium): 0.5 µg/mL (≈ 0.729 µM)
MIC (Serratia marcescens): 0.5 µg/mL (≈ 0.729 µM)
MIC [2]: 2 µg/mL (≈ 2.92 µM)
MIC (Staphylococcus aureus): 4 µg/mL (≈ 5.83 µM)
MIC (Escherichia coli): 0.25 µg/mL (≈ 0.365 µM)
MIC (Pseudomonas aeruginosa [3]): 4 µg/mL (≈ 5.83 µM)

Structure (SMILES): C[n+]1c(O)cc(O)nc1SCC1=C(C(=O)[O-])N2C(=O)C(NC(=O)/C(=N\OC(C)(C)C(=O)O)c3cnc(N)s3)C2SC1 (stereo not given)
MIC (Citrobacter freundii): 4 µg/mL (≈ 6.39 µM)
MIC (Enterobacter cloacae): 1 µg/mL (≈ 1.6 µM)
MIC (Klebsiella aerogenes): 16 µg/mL (≈ 25.6 µM)
MIC (Klebsiella pneumoniae): 2 µg/mL (≈ 3.2 µM)
MIC (Pseudomonas aeruginosa [1]): 16 µg/mL (≈ 25.6 µM)
MIC (Proteus vulgaris): 0.5 µg/mL (≈ 0.799 µM)
MIC (Salmonella typhimurium): 16 µg/mL (≈ 25.6 µM)
MIC (Serratia marcescens): 16 µg/mL (≈ 25.6 µM)
MIC [2]: > 128 µg/mL
MIC (Staphylococcus aureus): > 128 µg/mL
MIC (Escherichia coli): 4 µg/mL (≈ 6.39 µM)
MIC (Pseudomonas aeruginosa [3]): 32 µg/mL (≈ 51.1 µM)

Structure (SMILES): Cn1c(O)c[n+]2c(SCC3=C(C(=O)[O-])N4C(=O)C(NC(=O)/C(=N\OC(C)(C)C(=O)O)c5cnc(N)s5)C4SC3)nc(N)cc12 (stereo not given)
MIC (Citrobacter freundii): 0.25 µg/mL (≈ 0.377 µM)
MIC (Enterobacter cloacae): 0.03 µg/mL (≈ 0.0452 µM)
MIC (Klebsiella aerogenes): 4 µg/mL (≈ 6.03 µM)
MIC (Klebsiella pneumoniae): 0.13 µg/mL (≈ 0.196 µM)
MIC (Pseudomonas aeruginosa [1]): 4 µg/mL (≈ 6.03 µM)
MIC (Proteus vulgaris): 0.06 µg/mL (≈ 0.0904 µM)
MIC (Salmonella typhimurium): 0.5 µg/mL (≈ 0.753 µM)
MIC (Serratia marcescens): 0.5 µg/mL (≈ 0.753 µM)
MIC [2]: 4 µg/mL (≈ 6.03 µM)
MIC (Staphylococcus aureus): 16 µg/mL (≈ 24.1 µM)
MIC (Escherichia coli): 0.13 µg/mL (≈ 0.196 µM)
MIC (Pseudomonas aeruginosa [3]): 4 µg/mL (≈ 6.03 µM)

Structure (SMILES): CN(C)c1cc2n(C)cc[n+]2c(SCC2=C(C(=O)[O-])N3C(=O)C(NC(=O)/C(=N\OC(C)(C)C(=O)O)c4cnc(N)s4)C3SC2)n1 (stereo not given)
MIC (Citrobacter freundii): 0.25 µg/mL (≈ 0.37 µM)
MIC (Enterobacter cloacae): 0.06 µg/mL (≈ 0.0888 µM)
MIC (Klebsiella aerogenes): 4 µg/mL (≈ 5.92 µM)
MIC (Klebsiella pneumoniae): 0.13 µg/mL (≈ 0.192 µM)
MIC (Pseudomonas aeruginosa [1]): 4 µg/mL (≈ 5.92 µM)
MIC (Proteus vulgaris): 0.25 µg/mL (≈ 0.37 µM)
MIC (Salmonella typhimurium): 0.5 µg/mL (≈ 0.74 µM)
MIC (Serratia marcescens): 0.5 µg/mL (≈ 0.74 µM)
MIC [2]: 1 µg/mL (≈ 1.48 µM)
MIC (Staphylococcus aureus): 2 µg/mL (≈ 2.96 µM)
MIC (Escherichia coli): 0.13 µg/mL (≈ 0.192 µM)
MIC (Pseudomonas aeruginosa [3]): 8 µg/mL (≈ 11.8 µM)

Structure (SMILES): CC(C)(O/N=C(\C(=O)NC1C(=O)N2C(C(=O)[O-])=C(CSc3nc(N)cc(N)[n+]3-c3ccc(O)cc3)CSC12)c1cnc(N)s1)C(=O)O (stereo not given)
MIC (Citrobacter freundii): 0.25 µg/mL (≈ 0.356 µM)
MIC (Enterobacter cloacae): 0.06 µg/mL (≈ 0.0855 µM)
MIC (Klebsiella aerogenes): 2 µg/mL (≈ 2.85 µM)
MIC (Klebsiella pneumoniae): 0.13 µg/mL (≈ 0.185 µM)
MIC (Pseudomonas aeruginosa [1]): 1 µg/mL (≈ 1.42 µM)
MIC (Proteus vulgaris): 0.13 µg/mL (≈ 0.185 µM)
MIC (Salmonella typhimurium): 0.5 µg/mL (≈ 0.712 µM)
MIC (Serratia marcescens): 0.5 µg/mL (≈ 0.712 µM)
MIC [2]: 2 µg/mL (≈ 2.85 µM)
MIC (Staphylococcus aureus): 4 µg/mL (≈ 5.7 µM)
MIC (Escherichia coli): 0.25 µg/mL (≈ 0.356 µM)
MIC (Pseudomonas aeruginosa [3]): 2 µg/mL (≈ 2.85 µM)

Now those with a lower MIC (Citrobacter freundii), led by results:

MIC (Citrobacter freundii): 0.06 µg/mL (≈ 0.0907 µM)
MIC (Enterobacter cloacae): 0.02 µg/mL (≈ 0.0302 µM)
MIC (Klebsiella aerogenes): 2 µg/mL (≈ 3.02 µM)
MIC (Klebsiella pneumoniae): 0.06 µg/mL (≈ 0.0907 µM)
MIC (Pseudomonas aeruginosa [1]): 2 µg/mL (≈ 3.02 µM)
MIC (Proteus vulgaris): 0.06 µg/mL (≈ 0.0907 µM)
MIC (Salmonella typhimurium): 0.13 µg/mL (≈ 0.196 µM)
MIC (Serratia marcescens): 0.13 µg/mL (≈ 0.196 µM)
MIC [2]: 2 µg/mL (≈ 3.02 µM)
MIC (Staphylococcus aureus): 4 µg/mL (≈ 6.04 µM)
MIC (Escherichia coli): 0.06 µg/mL (≈ 0.0907 µM)
MIC (Pseudomonas aeruginosa [3]): 4 µg/mL (≈ 6.04 µM)
Structure (SMILES): CCn1cc[n+]2c(SCC3=C(C(=O)[O-])N4C(=O)C(NC(=O)/C(=N\OC(C)(C)C(=O)O)c5cnc(N)s5)C4SC3)nc(N)cc12 (stereo not given)

MIC (Citrobacter freundii): 0.13 µg/mL (≈ 0.196 µM)
MIC (Enterobacter cloacae): 0.03 µg/mL (≈ 0.0453 µM)
MIC (Klebsiella aerogenes): 4 µg/mL (≈ 6.04 µM)
MIC (Klebsiella pneumoniae): 0.25 µg/mL (≈ 0.378 µM)
MIC (Pseudomonas aeruginosa [1]): 4 µg/mL (≈ 6.04 µM)
MIC (Proteus vulgaris): 0.13 µg/mL (≈ 0.196 µM)
MIC (Salmonella typhimurium): 0.5 µg/mL (≈ 0.756 µM)
MIC (Serratia marcescens): 0.5 µg/mL (≈ 0.756 µM)
MIC [2]: 4 µg/mL (≈ 6.04 µM)
MIC (Staphylococcus aureus): 8 µg/mL (≈ 12.1 µM)
MIC (Escherichia coli): 0.13 µg/mL (≈ 0.196 µM)
MIC (Pseudomonas aeruginosa [3]): 8 µg/mL (≈ 12.1 µM)
Structure (SMILES): CNc1cc2n(C)cc[n+]2c(SCC2=C(C(=O)[O-])N3C(=O)C(NC(=O)/C(=N\OC(C)(C)C(=O)O)c4cnc(N)s4)C3SC2)n1 (stereo not given)

MIC (Citrobacter freundii): 0.13 µg/mL (≈ 0.2 µM)
MIC (Enterobacter cloacae): 0.02 µg/mL (≈ 0.0308 µM)
MIC (Klebsiella aerogenes): 1 µg/mL (≈ 1.54 µM)
MIC (Klebsiella pneumoniae): 0.06 µg/mL (≈ 0.0925 µM)
MIC (Pseudomonas aeruginosa [1]): 2 µg/mL (≈ 3.08 µM)
MIC (Proteus vulgaris): 0.06 µg/mL (≈ 0.0925 µM)
MIC (Salmonella typhimurium): 0.25 µg/mL (≈ 0.385 µM)
MIC (Serratia marcescens): 0.25 µg/mL (≈ 0.385 µM)
MIC [2]: 1 µg/mL (≈ 1.54 µM)
MIC (Staphylococcus aureus): 8 µg/mL (≈ 12.3 µM)
MIC (Escherichia coli): 0.06 µg/mL (≈ 0.0925 µM)
MIC (Pseudomonas aeruginosa [3]): 4 µg/mL (≈ 6.17 µM)
Structure (SMILES): Cn1cn[n+]2c(SCC3=C(C(=O)[O-])N4C(=O)C(NC(=O)/C(=N\OC(C)(C)C(=O)O)c5cnc(N)s5)C4SC3)nc(N)cc12 (stereo not given)

MIC (Citrobacter freundii): 0.13 µg/mL (≈ 0.204 µM)
MIC (Enterobacter cloacae): 0.03 µg/mL (≈ 0.047 µM)
MIC (Klebsiella aerogenes): 2 µg/mL (≈ 3.14 µM)
MIC (Klebsiella pneumoniae): 0.06 µg/mL (≈ 0.0941 µM)
MIC (Pseudomonas aeruginosa [1]): 1 µg/mL (≈ 1.57 µM)
MIC (Proteus vulgaris): 0.03 µg/mL (≈ 0.047 µM)
MIC (Salmonella typhimurium): 0.25 µg/mL (≈ 0.392 µM)
MIC (Serratia marcescens): 0.13 µg/mL (≈ 0.204 µM)
MIC [2]: 1 µg/mL (≈ 1.57 µM)
MIC (Staphylococcus aureus): 2 µg/mL (≈ 3.14 µM)
MIC (Escherichia coli): 0.06 µg/mL (≈ 0.0941 µM)
MIC (Pseudomonas aeruginosa [3]): 2 µg/mL (≈ 3.14 µM)
Structure (SMILES): CC[n+]1c(N)cc(N)nc1SCC1=C(C(=O)[O-])N2C(=O)C(NC(=O)/C(=N\OC(C)(C)C(=O)O)c3cnc(N)s3)C2SC1 (stereo not given)

— ChEMBL document CHEMBL1127395, “Synthesis and antimicrobial activity of novel 3-[(aminopyrimidiniumyl)thio]methyl cephalosporins” (1994)
